Test results: ChEMBL document CHEMBL4145668, “Dipeptide Prodrugs of the Glutamate Modulator Riluzole” (ACS Med Chem Lett, 2018)
Activity calls are given as the source filed them. No cut-off for these calls is given here.

Legend:
[1] = Prodrug conversion in rat serum assessed as riluzole formation by measuring compound half life; type: ADME, cell-free
Outline: (§1)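 Each prodrug was incubated in pH 7.4 buffer, fresh rat serum, simulated gastric fluid or simulated intestinal fluid. Prodrug disappearance was followed for up to 2-4 h to derive a half-life in hours.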

[2] = Prodrug conversion in simulated gastric fluid assessed as riluzole formation by measuring compound half life at 0.01 mg/ml by LC/MS analysis; type: ADME; details: simulated gi fluid; outline: as §1
[3] = Prodrug conversion in simulated intestinal fluid assessed as riluzole formation by measuring compound half life at 0.01 mg/ml by LC/MS analysis; type: ADME; details: simulated gi fluid; outline: as §1
[4] = Prodrug conversion in pH 7.4 buffer assessed as riluzole formation by measuring compound half life; type: physicochemical; outline: as §1
[5] = Apparent permeability across basolateral to apical side in human Caco2 cells; type: ADME, cell-based; details: Caco-2
Outline: (§2)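 Bidirectional transport across Caco-2 monolayers was measured as Papp A-B and Papp B-A in nm/s. Efflux ratio was calculated as B-A over A-B.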

Rattus norvegicus [6] = assay: AUClast in Sprague-Dawley rat assessed as riluzole level at 14.6 mg/kg, po measured up to 8 hrs; type: ADME, organism-based; design: time < 8 hr, dose 14.6 mg/kg, route oral; details: in vivo
Outline: (§3)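 Male Sprague-Dawley rats received a single oral dose. Plasma prodrug and riluzole levels were monitored up to eight hours after dosing.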

Rattus norvegicus [7] = assay: AUClast in Sprague-Dawley rat assessed as riluzole level at 2.8 mg/kg, iv measured up to 8 hrs; type: ADME, organism-based; design: time < 8 hr, dose 2.8 mg/kg, route intravenous; details: in vivo
[8] = Prodrug conversion in dog liver microsomes assessed as riluzole formation by measuring half life; type: ADME, Canis lupus familiaris, microsome
Outline: (§4)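 Prodrug stability was tested in human, mouse, rat and dog liver microsomes, and a half-life in minutes was reported.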

Rattus norvegicus [9] = assay: Tmax in Sprague-Dawley rat assessed as riluzole level at 14.6 mg/kg, po measured up to 8 hrs; type: ADME, organism-based; details: in vivo; outline: as §3
CYP1A2 = target: T1, CYP1A2 (Homo sapiens, UniProt P05177); assay: Inhibition of CYP1A2 (unknown origin) at 10 uM relative to control; type: ADME
T1 sequence (P05177 whole entry): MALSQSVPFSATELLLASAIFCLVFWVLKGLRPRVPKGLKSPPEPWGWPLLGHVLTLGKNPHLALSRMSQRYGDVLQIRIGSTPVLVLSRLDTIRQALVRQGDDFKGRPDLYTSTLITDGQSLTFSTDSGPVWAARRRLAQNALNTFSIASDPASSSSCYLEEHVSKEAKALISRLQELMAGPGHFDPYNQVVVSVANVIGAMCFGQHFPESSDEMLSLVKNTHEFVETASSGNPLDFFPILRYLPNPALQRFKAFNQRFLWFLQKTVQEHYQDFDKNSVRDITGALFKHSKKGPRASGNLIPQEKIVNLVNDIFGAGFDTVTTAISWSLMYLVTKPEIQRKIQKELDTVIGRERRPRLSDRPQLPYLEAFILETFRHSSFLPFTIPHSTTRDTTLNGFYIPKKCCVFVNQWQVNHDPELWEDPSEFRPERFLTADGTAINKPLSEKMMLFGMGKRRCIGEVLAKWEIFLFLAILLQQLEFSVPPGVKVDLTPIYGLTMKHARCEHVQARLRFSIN

Rattus norvegicus [10] = assay: Cmax in Sprague-Dawley rat assessed as riluzole level at 2.8 mg/kg, iv measured up to 8 hrs; type: ADME, organism-based; design: dose 2.8 mg/kg, route intravenous; details: in vivo
[11] = Tmax in Sprague-Dawley rat at 2.8 mg/kg, iv; type: ADME, organism-based; details: in vivo
CYP2D6 = CYP2D6 (Homo sapiens, UniProt P10635); assay: Inhibition of CYP2D6 (unknown origin) at 10 uM relative to control; type: ADME
[12] = Prodrug conversion in mouse liver microsomes assessed as riluzole formation by measuring half life; type: ADME, microsome; outline: as §4
Rattus norvegicus [13] = assay: Half life in Sprague-Dawley rat assessed as riluzole level at 2.8 mg/kg, iv measured up to 8 hrs; type: ADME, organism-based; details: in vivo
Homo sapiens [14] = assay: Antitumor activity against human C8161 cells xenografted in mouse assessed as tumor growth inhibition at 4.9 to 14.8 mg/kg, po administered once daily via gavage for 21 days measured at 7 days interval during compound dosing; type: functional, organism-based
Outline: (§5)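 Nude mice were inoculated in the flank with 10^6 human C8161 melanoma cells. When tumors reached 40 mm3, the mice were randomized into groups of similar tumor volume. Vehicle was DMSO. Dosing was daily by oral gavage for 21 days, and tumor growth was followed.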

Rattus norvegicus [15] = assay: Oral bioavailability in Sprague-Dawley rat at 14.6 mg/kg; type: ADME, organism-based; details: in vivo; outline: as §3
Rattus norvegicus [16] = assay: Cmax in Sprague-Dawley rat assessed as riluzole level at 14.6 mg/kg, po measured up to 8 hrs; type: ADME, organism-based; design: dose 14.6 mg/kg, route oral; details: in vivo; outline: as §3
[17] = Prodrug conversion in mouse plasma xenografted with human C8161 cells assessed as riluzole formation at 4.9 to 14.8 mg/kg, po administered via gavage measured 2 hrs post dose; type: ADME, organism-based; details: in vivo
Outline: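 In C8161 xenograft-bearing nude mice given daily oral gavage doses, plasma was sampled from selected animals 2 hours post dosing to check riluzole exposure.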

CYP3A4 [18] = target: T2, CYP3A4 (Homo sapiens, UniProt P08684); assay: Inhibition of CYP3A4 (unknown origin) at 10 uM using midazolam as substrate relative to control; type: ADME; details: probe midazolam
[19] = Apparent permeability across apical to basolateral side in human Caco2 cells; type: ADME, cell-based; details: Caco-2; outline: as §2
CYP3A4 [20] = target: T2, CYP3A4; assay: Inhibition of CYP3A4 (unknown origin) at 10 uM using testosterone as substrate relative to control; type: ADME; details: probe testosterone
[21] = Efflux ratio of apparent permeability […] in human Caco2 cells; type: ADME, cell-based; details: Caco-2
[22] = Prodrug conversion in human liver microsomes assessed as riluzole formation by measuring half life; type: ADME, microsome; outline: as §4
[23] = Prodrug conversion in rat liver microsomes assessed as riluzole formation by measuring half life; type: ADME, microsome; outline: as §4
Rattus norvegicus [24] = assay: Tmax in Sprague-Dawley rat assessed as riluzole level at 2.8 mg/kg, iv measured up to 8 hrs; type: ADME, organism-based; details: in vivo
[25] = Cmax in Sprague-Dawley rat at 2.8 mg/kg, iv; type: ADME, organism-based; design: dose 2.8 mg/kg, route intravenous; details: in vivo
Homo sapiens [26] = assay: Antitumor activity against human C8161 cells xenografted in mouse assessed as tumor growth inhibition at 7.5 mg/kg, po administered once daily via gavage for 21 days measured at 7 days interval during compound dosing; type: functional, organism-based; outline: as §5

T2 sequence (P08684 whole entry): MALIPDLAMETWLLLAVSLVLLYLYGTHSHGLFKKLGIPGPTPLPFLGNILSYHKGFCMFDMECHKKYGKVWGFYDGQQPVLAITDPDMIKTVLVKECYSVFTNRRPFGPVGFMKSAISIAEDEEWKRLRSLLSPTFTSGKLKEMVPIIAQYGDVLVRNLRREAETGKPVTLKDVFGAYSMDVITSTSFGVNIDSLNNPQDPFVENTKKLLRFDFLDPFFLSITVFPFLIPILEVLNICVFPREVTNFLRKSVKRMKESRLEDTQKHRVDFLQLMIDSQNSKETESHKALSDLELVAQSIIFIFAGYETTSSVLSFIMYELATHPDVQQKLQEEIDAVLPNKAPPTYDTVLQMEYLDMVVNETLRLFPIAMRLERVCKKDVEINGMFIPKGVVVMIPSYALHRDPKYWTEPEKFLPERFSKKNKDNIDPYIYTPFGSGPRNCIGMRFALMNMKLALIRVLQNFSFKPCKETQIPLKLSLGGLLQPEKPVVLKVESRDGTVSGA
Sequence of CYP2D6 (P10635 whole entry): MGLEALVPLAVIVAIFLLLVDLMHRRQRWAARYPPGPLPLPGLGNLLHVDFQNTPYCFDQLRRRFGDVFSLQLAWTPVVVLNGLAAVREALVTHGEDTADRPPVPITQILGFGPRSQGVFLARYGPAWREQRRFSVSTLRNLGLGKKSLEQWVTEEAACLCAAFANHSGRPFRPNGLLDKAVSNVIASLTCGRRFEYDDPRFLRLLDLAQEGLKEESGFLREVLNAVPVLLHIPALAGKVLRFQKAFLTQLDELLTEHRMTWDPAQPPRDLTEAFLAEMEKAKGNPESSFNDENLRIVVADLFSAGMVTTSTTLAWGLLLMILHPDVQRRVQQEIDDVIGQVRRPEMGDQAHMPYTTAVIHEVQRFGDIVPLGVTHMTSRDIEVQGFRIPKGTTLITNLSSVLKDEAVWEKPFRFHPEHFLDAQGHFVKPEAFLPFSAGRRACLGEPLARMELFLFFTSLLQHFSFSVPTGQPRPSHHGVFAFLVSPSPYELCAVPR

## CNCC(=O)N(C)CC(=O)Nc1nc2ccc(OC(F)(F)F)cc2s1
[1]
  t1/2: < 0.1 h
[2]
  t1/2: > 4 h
[3]
  t1/2: < 1 h
[4]
  t1/2: < 0.1 h

## NCC(=O)N1CCC[C@@H]1C(=O)Nc1nc2ccc(OC(F)(F)F)cc2s1
[1]
  t1/2: 0.25 h
[2]
  t1/2: 2.5 h
[3]
  t1/2: < 1 h
[4]
  t1/2: 0.2 h

## CC(C)NCC(=O)N(C)CC(=O)Nc1nc2ccc(OC(F)(F)F)cc2s1
[1]
  t1/2: > 2 h
[2]
  t1/2: > 4 h
[3]
  t1/2: > 4 h
[4]
  t1/2: > 24 h

## CC(C)(C)NCC(=O)NC(C)(C)C(=O)Nc1nc2ccc(OC(F)(F)F)cc2s1
[1]
  t1/2: > 2 h
[2]
  t1/2: > 4 h
[3]
  t1/2: > 4 h
[4]
  t1/2: > 2 h

## CC(C)(NC(=O)CN)C(=O)Nc1nc2ccc(OC(F)(F)F)cc2s1
[1]
  t1/2: 2 h
[2]
  t1/2: > 4 h
[3]
  t1/2: < 1 h

## CN(CC(=O)Nc1nc2ccc(OC(F)(F)F)cc2s1)C(=O)CNC(C)(C)C
[5]
  Papp B→A: 2.41 ×10⁻⁶ cm/s
Rattus norvegicus [6]
  AUClast: 20518 ng·h/mL
Rattus norvegicus [7]
  AUClast: 1137 ng·h/mL
[8]
  t1/2: > 1 h
Rattus norvegicus [9]
  Tmax: 8 h
[1]
  t1/2: > 2 h
CYP1A2
  inhibition at 10 µM: < 10%
Rattus norvegicus [10]
  Cmax: 187 ng/mL
[11]
  Tmax: 0 h
CYP2D6
  inhibition at 10 µM: < 10%
[12]
  t1/2: > 1 h
Rattus norvegicus [13]
  t1/2: 7.83 h
Homo sapiens [14]
  TGI: Active
Rattus norvegicus [15]
  F: 70%
Rattus norvegicus [16]
  Cmax: 1587 ng/mL
[17]
  Drug metabolism: Metabolite_Detected
[2]
  t1/2: > 4 h
CYP3A4 [18]
  inhibition at 10 µM: < 10%
[3]
  t1/2: > 4 h
[19]
  Papp A→B: 1.38 ×10⁻⁶ cm/s
CYP3A4 [20]
  inhibition at 10 µM: < 10%
[4]
  t1/2: > 24 h
[21]
  efflux ratio: 1.7
[22]
  t1/2: > 1 h
[23]
  t1/2: > 1 h
Rattus norvegicus [24]
  Tmax: 0.78 h
[25]
  Cmax: 1730 ng/mL

## Nc1nc2ccc(OC(F)(F)F)cc2s1
Homo sapiens [26]
  TGI: Active

## CCNCC(=O)N(C)CC(=O)Nc1nc2ccc(OC(F)(F)F)cc2s1
[1]
  t1/2: < 0.25 h
[2]
  t1/2: > 4 h
[3]
  t1/2: < 1 h
[4]
  t1/2: < 0.25 h

## CN(CC(=O)Nc1nc2ccc(OC(F)(F)F)cc2s1)C(=O)CN
[1]
  t1/2: < 0.1 h
[4]
  t1/2: < 0.1 h

## CC(C)(C)NCC(=O)N1CCC[C@@H]1C(=O)Nc1nc2ccc(OC(F)(F)F)cc2s1
[1]
  t1/2: > 2 h
[4]
  t1/2: > 24 h
